Reference: ChEMBL document CHEMBL1122527, “Design, synthesis, and testing of potential antisickling agents. 5. Disubstituted benzoic acids designed for the donor site and proline salicylates designed for the acceptor site” (J Med Chem, 1984)

Assays:
[1] = Evaluated for antisickling activity, and initial HbS concentration was reported, values from different experiments (no. of runs=2); assay type: functional
Outline: (§1)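 Hofrichter-type antigelling assay: the compound was made up as its sodium salt (0.18 M stock) in 0.15 M phosphate buffer, pH 7.4, with sodium bicarbonate. It was diluted with buffer and added to HbS (about 35 g % in 0.15 M phosphate), then dithionite (1.06 M stock) was added and the EPR tubes were sealed. Final drug levels were 5, 10, 20 and 40 mM. Initial HbS (g/dL) is the level after drug and dithionite addition, the same in all six tubes of a run.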

[2] = Control value of dHbS(no. of runs=2); assay type: functional
Outline: (§2)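 Deoxy-HbS control tube with buffer in place of the compound: HbS in 0.15 M phosphate was deoxygenated with dithionite (1.06 M stock) in a sealed EPR tube. It was spun with each run's set of six tubes, alongside four drug tubes and a 40 mM phenylalanine standard. The value is the HbS solubility in g/dL, used as the denominator of the solubility ratio.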

[3] = Evaluated for antisickling activity, and ratio was calculated as solubility HbS (g/dL) / solubility HbS control(g/dL) at a concentration of 10 mM; assay type: functional
Outline: (§3)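 Hofrichter-type antigelling assay. Acids were dissolved as sodium salts (sodium bicarbonate) at 0.18 M stock in 0.15 M phosphate, pH 7.4. Aliquots went into HbS (stock around 35 g%) with dithionite as deoxygenant; EPR tubes were sealed and spun. Final drug was 5, 10, 20 and 40 mM. Each six-tube run held a buffer-only deoxy-HbS control and a 40 mM phenylalanine standard. Ratio = soluble HbS with drug / control (g/dL).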

[4] = Evaluated for antisickling activity, and ratio was calculated as solubility HbS (g/dL) / solubility HbS control(g/dL) at a concentration of 20 mM; assay type: functional; outline: as §3
[5] = Evaluated for antisickling activity, and ratio was calculated as solubility HbS (g/dL) / solubility HbS control(g/dL) at a concentration of 5 mM; assay type: functional; outline: as §3
[6] = Evaluated for antisickling activity, and ratio was calculated as solubility HbS compound (g/dL) / solubility HbS control(g/dL) at a concentration of 40 mM; assay type: functional; outline: as §3
[7] = Control value of dHbS (no. of runs=2); assay type: functional; outline: as §2
[8] = Evaluated for antisickling activity, and initial HbS concentration was reported, values from different experiments (no. of runs=1); assay type: functional; outline: as §1
[9] = Control value of dHbS(no. of runs=1); assay type: functional; outline: as §2
[10] = Compound was evaluated for antisickling activity, and initial HbS concentration was reported, values from different experiments (no. of runs=1); assay type: functional; outline: as §1
[11] = Compound was evaluated for antisickling activity, and initial HbS concentration was reported, values from different experiments (no. of runs=3); assay type: functional; outline: as §1
[12] = Control value of dHbS(no. of runs=3); assay type: functional; outline: as §2
[13] = Compound was evaluated for antisickling activity, and ratio was calculated as solubility HbS compound (g/dL) / solubility HbS control(g/dL) at a concentration of 40 mM (for 173 assays); assay type: functional
Outline: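 Phenylalanine reference standard at 40 mM, included in every six-tube set of the sealed-tube dithionite-deoxygenated HbS sedimentation solubility assay, pH 7.4 phosphate. Ratio = soluble HbS with Phe / soluble HbS in the buffer control (g/dL). Reported as mean and standard deviation over 173 assays.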

[14] = Control value of dHbS (no. of runs=1); assay type: functional; outline: as §2
[15] = Compound was evaluated for antisickling activity, and initial HbS concentration was reported, values from different experiments (no. of runs=1)

## O=C(O)c1ccccc1OC(=O)C1CCCN1C(=O)CCC(O)c1ccccc1 (stereo unspecified)
[1]
  Concentration: 24.5 g/dL
[2]
  Control value: 17.6 g/dL
[3]
  Ratio: 0.98
[4]
  Ratio: 1
[5]
  Ratio: 0.99
[6]
  Ratio: 1.15

## O=C(O)C1CCCN1C(=O)Cc1ccccc1 (stereo unspecified)
[1]
  Concentration: 24.5 g/dL
[7]
  Control value: 17.6 g/dL
[3]
  Ratio: 1.01
[4]
  Ratio: 1.06
[5]
  Ratio: 1
[6]
  Ratio: 1.13

## CC(C)(C)C(=O)N1CCCC1C(=O)Oc1ccccc1C(=O)O (stereo unspecified)
[8]
  Concentration: 22.9 g/dL
[9]
  Control value: 16.5 g/dL
[3]
  Ratio: 1
[4]
  Ratio: 1.03
[5]
  Ratio: 0.993
[6]
  Ratio: 1.08

## CCCCCCCC(=O)Nc1cc(OCC(=O)O)cc(C(=O)O)c1
[8]
  Concentration: 24.3 g/dL
[9]
  Control value: 16.3 g/dL
[3]
  Ratio: 1.1
[4]
  Ratio: 1.23
[5]
  Ratio: 1.04
[6]
  Ratio: 1.43

## O=C(O)COc1cc(NC(=O)c2ccccc2)cc(C(=O)O)c1
[1]
  Concentration: 23.8 g/dL
[2]
  Control value: 17.4 g/dL
[3]
  Ratio: 1.09
[4]
  Ratio: 1.16
[5]
  Ratio: 1.06
[6]
  Ratio: 1.37

## O=C(O)c1ccccc1OC(=O)C1CCCN1C(=O)c1ccccc1 (stereo unspecified)
[1]
  Concentration: 24.5 g/dL
[2]
  Control value: 17.2 g/dL
[3]
  Ratio: 1
[4]
  Ratio: 1.01
[5]
  Ratio: 0.999
[6]
  Ratio: 1.03

## O=C(O)c1ccccc1OC(=O)C1CCCN1C(=O)CCc1ccccc1 (stereo unspecified)
[10]
  Concentration: 23.4 g/dL
[3]
  Ratio: 0.988
[4]
  Ratio: 0.983
[6]
  Ratio: 0.951

## O=C(O)COc1cc(NC(=O)c2ccc(Br)cc2)cc(C(=O)O)c1
[8]
  Concentration: 24 g/dL
[9]
  Control value: 17.4 g/dL
[3]
  Ratio: 1.08
[4]
  Ratio: 1.24
[5]
  Ratio: 1.02
[6]
  Ratio: 1.32

## CCC(=O)Nc1cc(OCC(=O)O)cc(C(=O)O)c1
[8]
  Concentration: 24.3 g/dL
[9]
  Control value: 16.6 g/dL
[3]
  Ratio: 1.03
[4]
  Ratio: 1.07
[5]
  Ratio: 1
[6]
  Ratio: 1.15

## O=C(O)c1ccccc1OC(=O)C1CCCN1C(=O)COc1ccccc1 (stereo unspecified)
[8]
  Concentration: 24 g/dL
[9]
  Control value: 17.1 g/dL
[3]
  Ratio: 1.02
[4]
  Ratio: 1.02
[5]
  Ratio: 0.987
[6]
  Ratio: 1.08

## O=C(O)COc1cc(NC(=O)c2ccc(Cl)c(Cl)c2)cc(C(=O)O)c1
[11]
  Concentration: 24.8 g/dL
[12]
  Control value: 16.9 g/dL
[3]
  Ratio: 1.19
[4]
  Ratio: 1.35
[5]
  Ratio: 1.09
[6]
  Ratio: 1.45

## O=C(O)c1ccccc1OC(=O)C1CCCN1C(=O)Cc1ccccc1 (stereo unspecified)
[8]
  Concentration: 24.6 g/dL
[9]
  Control value: 17.1 g/dL
[3]
  Ratio: 1.03
[4]
  Ratio: 1.05
[5]
  Ratio: 1.03
[6]
  Ratio: 1.15

## CC(C)(Oc1ccc(CCNC(=O)c2ccc(Cl)cc2)cc1)C(=O)O
[11]
  Concentration: 24.8 g/dL
[12]
  Control value: 18.2 g/dL
[3]
  Ratio: 0.932
[4]
  Ratio: 0.981
[5]
  Ratio: 0.954
[6]
  Ratio: 1.2

## N[C@@H](Cc1ccccc1)C(=O)O
[1]
  Concentration: 24.5 g/dL
[2]
  Control value: 17.3 g/dL
[13]
  Ratio: 1.18
[3]
  Ratio: 1.05
[4]
  Ratio: 1.09
[5]
  Ratio: 1.04
[6]
  Ratio: 1.18

## O=C(O)COc1cc(NC(=O)c2ccc(Cl)cc2)cc(C(=O)O)c1
[14]
  Control value: 17.1 g/dL
[3]
  Ratio: 1.16
[4]
  Ratio: 1.34
[5]
  Ratio: 1.07
[6]
  Ratio: 1.38
[15]
  Concentration: 24 g/dL

## CC(C)(C)C(=O)N1CCCC1C(=O)O (stereo unspecified)
[8]
  Concentration: 22.9 g/dL
[9]
  Control value: 16.1 g/dL
[3]
  Ratio: 1.05
[4]
  Ratio: 1.05
[5]
  Ratio: 1.03
[6]
  Ratio: 1.07

## CC(C)(C)CC(=O)N1CCCC1C(=O)Oc1ccccc1C(=O)O (stereo unspecified)
[1]
  Concentration: 28.3 g/dL
[2]
  Control value: 17.6 g/dL
[3]
  Ratio: 1.02
[4]
  Ratio: 0.995
[5]
  Ratio: 0.991
[6]
  Ratio: 1.05
